Measured values: ChEMBL document CHEMBL4689842, “EUbOPEN Chemogenomics Library wave 1” (2021)

What was measured:
Assay type in all cases: toxicity, cell-based
U2OS = assay: Incucyte cell viability with U2OS; details: human, 10 µM, compound concentration 10 uM; also: filed as whole numbers so only -1 and 0 and 1 occur
HEK-293T = assay: Incucyte cell viability with HEK293T; details: human, 10 µM, compound concentration 10 uM; also: filed as whole numbers so only -1 and 0 and 1 occur
Fibroblast = assay: Multiplex assay against human fibroblast
In short: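 Tubulin, mitochondrial-mass and membrane-permeability phenotypes are per cents of healthy-nucleus cells. Cells were gated by CellPathfinder machine learning into Hoechst high-intensity objects or normal cells, normal cells into healthy, pyknosed or fragmented nuclei, and pyknosed cells into mitotic or apoptotic. Before that, live cells stained at seeding with Hoechst33342, BioTracker Green Microtubule Cytoskeleton Dye, MitoTracker Red and Annexin V Alexa Fluor 680 were imaged on a CQ1 microscope at 37°C and 5% CO2 after compound addition.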

[1] = 6 h, replicate number 1, timepoint 6 hours
[2] = 12 h, replicate number 1, timepoint 12 hours
[3] = 18 h, replicate number 1, timepoint 18 hours
[4] = 24 h, replicate number 1, timepoint 24 hours
[5] = 12 h, 1 µM, compound concentration 1 uM, replicate 1
[6] = 12 h, 1 µM, compound concentration 1 uM, replicate 2
[7] = 12 h, 10 µM, compound concentration 10 uM, replicate 1
[8] = 12 h, 10 µM, compound concentration 10 uM, replicate 2
[9] = 24 h, 1 µM, compound concentration 1 uM, replicate 1
[10] = 24 h, 1 µM, compound concentration 1 uM, replicate 2
[11] = 24 h, 10 µM, compound concentration 10 uM, replicate 1
[12] = 24 h, 10 µM, compound concentration 10 uM, replicate 2
[13] = 48 h, 1 µM, compound concentration 1 uM, replicate 1
[14] = 48 h, 1 µM, compound concentration 1 uM, replicate 2
[15] = 48 h, 10 µM, compound concentration 10 uM, replicate 1
[16] = 48 h, 10 µM, compound concentration 10 uM, replicate 2

## Cl.Cl.Nc1ncnc2c1c(-c1cccc(OCc3ccccc3)c1)cn2[C@H]1C[C@@H](CN2CCC2)C1
U2OS; 0 h, replicate number 1, timepoint 0 hours
  Growth Rate: 0
U2OS; [1]
  Growth Rate: 0
U2OS; [2]
  Growth Rate: 0
U2OS; 12 h, replicate number 2, timepoint 12 hours
  Growth Rate: 1
U2OS; [3]
  Growth Rate: 0
U2OS; 18 h, replicate number 2, timepoint 18 hours
  Growth Rate: 1
U2OS; [4]
  Growth Rate: 0
HEK-293T; [1]
  Growth Rate: 0
HEK-293T; [2]
  Growth Rate: 0
HEK-293T; [3]
  Growth Rate: 0
HEK-293T; [4]
  Growth Rate: 0
Fibroblast; [5]
  Population Apoptotic (%): 70%
  Population Fragmented Nuclei (%): 31%
  Population Healthy Nuclei (%): 48%
  Population Hoechst High Intensity Objects (%): 22%
  Population Membrane Permeable-Phenotype (%): 21%
  Population Mitochondria Different-Phenotype (%): 9%
  Population Mitotic Cells (%): 29%
  Population Normal (%): 77%
  Population Pyknosed Nuclei (%): 20%
  Population Tubulin-Different-Phenotype (%): 53%
  Total Cell Count: 109
Fibroblast; [6]
  Population Apoptotic (%): 29%
  Population Fragmented Nuclei (%): 11%
  Population Healthy Nuclei (%): 67%
  Population Hoechst High Intensity Objects (%): 6%
  Population Membrane Permeable-Phenotype (%): 3%
  Population Mitochondria Different-Phenotype (%): 71%
  Population Mitotic Cells (%): 70%
  Population Normal (%): 93%
  Population Tubulin-Different-Phenotype (%): 52%
  Total Cell Count: 55
Fibroblast; [7]
  Population Apoptotic (%): 60%
  Population Fragmented Nuclei (%): 24%
  Population Healthy Nuclei (%): 39%
  Population Hoechst High Intensity Objects (%): 38%
  Population Membrane Permeable-Phenotype (%): 9%
  Population Mitochondria Different-Phenotype (%): 50%
  Population Mitotic Cells (%): 40%
  Population Normal (%): 61%
  Population Pyknosed Nuclei (%): 36%
  Population Tubulin-Different-Phenotype (%): 77%
  Total Cell Count: 222
Fibroblast; [8]
  Population Apoptotic (%): 85%
  Population Fragmented Nuclei (%): 22%
  Population Healthy Nuclei (%): 47%
  Population Hoechst High Intensity Objects (%): 8%
  Population Membrane Permeable-Phenotype (%): 77%
  Population Mitochondria Different-Phenotype (%): 97%
  Population Mitotic Cells (%): 14%
  Population Normal (%): 91%
  Population Pyknosed Nuclei (%): 29%
  Population Tubulin-Different-Phenotype (%): 97%
  Total Cell Count: 90
Fibroblast; [9]
  Population Apoptotic (%): 53%
  Population Fragmented Nuclei (%): 29%
  Population Healthy Nuclei (%): 57%
  Population Hoechst High Intensity Objects (%): 26%
  Population Membrane Permeable-Phenotype (%): 18%
  Population Mitochondria Different-Phenotype (%): 3%
  Population Mitotic Cells (%): 46%
  Population Normal (%): 73%
  Population Pyknosed Nuclei (%): 12%
  Population Tubulin-Different-Phenotype (%): 53%
  Total Cell Count: 141
Fibroblast; [10]
  Population Apoptotic (%): 28%
  Population Fragmented Nuclei (%): 13%
  Population Healthy Nuclei (%): 64%
  Population Hoechst High Intensity Objects (%): 6%
  Population Membrane Permeable-Phenotype (%): 4%
  Population Mitochondria Different-Phenotype (%): 68%
  Population Mitotic Cells (%): 71%
  Population Normal (%): 93%
  Population Pyknosed Nuclei (%): 21%
  Population Tubulin-Different-Phenotype (%): 39%
  Total Cell Count: 50
Fibroblast; [11]
  Population Apoptotic (%): 84%
  Population Fragmented Nuclei (%): 18%
  Population Healthy Nuclei (%): 40%
  Population Hoechst High Intensity Objects (%): 48%
  Population Membrane Permeable-Phenotype (%): 5%
  Population Mitochondria Different-Phenotype (%): 59%
  Population Mitotic Cells (%): 15%
  Population Normal (%): 51%
  Population Pyknosed Nuclei (%): 41%
  Population Tubulin-Different-Phenotype (%): 67%
  Total Cell Count: 178
Fibroblast; [12]
  Population Apoptotic (%): 92%
  Population Fragmented Nuclei (%): 21%
  Population Healthy Nuclei (%): 35%
  Population Hoechst High Intensity Objects (%): 9%
  Population Membrane Permeable-Phenotype (%): 93%
  Population Mitochondria Different-Phenotype (%): 96%
  Population Mitotic Cells (%): 7%
  Population Normal (%): 90%
  Population Pyknosed Nuclei (%): 42%
  Population Tubulin-Different-Phenotype (%): 96%
  Total Cell Count: 104
Fibroblast; [13]
  Population Apoptotic (%): 83%
  Population Fragmented Nuclei (%): 36%
  Population Healthy Nuclei (%): 56%
  Population Hoechst High Intensity Objects (%): 28%
  Population Membrane Permeable-Phenotype (%): 12%
  Population Mitotic Cells (%): 16%
  Population Normal (%): 71%
  Population Pyknosed Nuclei (%): 6%
  Population Tubulin-Different-Phenotype (%): 33%
  Total Cell Count: 132
Fibroblast; [14]
  Population Apoptotic (%): 50%
  Population Fragmented Nuclei (%): 32%
  Population Healthy Nuclei (%): 65%
  Population Hoechst High Intensity Objects (%): 22%
  Population Membrane Permeable-Phenotype (%): 9%
  Population Mitochondria Different-Phenotype (%): 5%
  Population Mitotic Cells (%): 50%
  Population Normal (%): 77%
  Population Pyknosed Nuclei (%): 1%
  Population Tubulin-Different-Phenotype (%): 54%
  Total Cell Count: 145
Fibroblast; [15]
  Population Apoptotic (%): 94%
  Population Fragmented Nuclei (%): 34%
  Population Healthy Nuclei (%): 25%
  Population Hoechst High Intensity Objects (%): 32%
  Population Membrane Permeable-Phenotype (%): 0%
  Population Mitochondria Different-Phenotype (%): 79%
  Population Mitotic Cells (%): 5%
  Population Normal (%): 67%
  Population Pyknosed Nuclei (%): 40%
  Population Tubulin-Different-Phenotype (%): 79%
  Total Cell Count: 139
Fibroblast; [16]
  Population Apoptotic (%): 81%
  Population Fragmented Nuclei (%): 14%
  Population Healthy Nuclei (%): 34%
  Population Hoechst High Intensity Objects (%): 47%
  Population Membrane Permeable-Phenotype (%): 9%
  Population Mitochondria Different-Phenotype (%): 68%
  Population Mitotic Cells (%): 18%
  Population Normal (%): 52%
  Population Pyknosed Nuclei (%): 51%
  Population Tubulin-Different-Phenotype (%): 63%
  Total Cell Count: 122
